Source: ChEMBL document CHEMBL2046277, “Design, synthesis and biological evaluation of β-carboline derivatives as novel inhibitors targeting B-Raf kinase” (Bioorg Med Chem Lett, 2012)

Target: Serine/threonine-protein kinase B-raf (Homo sapiens, UniProt P15056)
Test: Inhibition of human wild type B-Raf kinase assessed as change in ATP consumption by luciferase-luiferin-coupled chemiluminescent assay
Summary of the method: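 Wild-type B-Raf enzyme pre-incubated with compound 30 min at 30 °C, then ATP plus unactivated MEK1 substrate added and reacted 1 h at 30 °C. ADP-Glo reagent 40 min at 27 °C, then kinase detection reagent 30 min at 27 °C, luminescence read. IC50 fitted from inhibition rates; mean of two experiments.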

Sequence of Serine/threonine-protein kinase B-raf (P15056 whole entry): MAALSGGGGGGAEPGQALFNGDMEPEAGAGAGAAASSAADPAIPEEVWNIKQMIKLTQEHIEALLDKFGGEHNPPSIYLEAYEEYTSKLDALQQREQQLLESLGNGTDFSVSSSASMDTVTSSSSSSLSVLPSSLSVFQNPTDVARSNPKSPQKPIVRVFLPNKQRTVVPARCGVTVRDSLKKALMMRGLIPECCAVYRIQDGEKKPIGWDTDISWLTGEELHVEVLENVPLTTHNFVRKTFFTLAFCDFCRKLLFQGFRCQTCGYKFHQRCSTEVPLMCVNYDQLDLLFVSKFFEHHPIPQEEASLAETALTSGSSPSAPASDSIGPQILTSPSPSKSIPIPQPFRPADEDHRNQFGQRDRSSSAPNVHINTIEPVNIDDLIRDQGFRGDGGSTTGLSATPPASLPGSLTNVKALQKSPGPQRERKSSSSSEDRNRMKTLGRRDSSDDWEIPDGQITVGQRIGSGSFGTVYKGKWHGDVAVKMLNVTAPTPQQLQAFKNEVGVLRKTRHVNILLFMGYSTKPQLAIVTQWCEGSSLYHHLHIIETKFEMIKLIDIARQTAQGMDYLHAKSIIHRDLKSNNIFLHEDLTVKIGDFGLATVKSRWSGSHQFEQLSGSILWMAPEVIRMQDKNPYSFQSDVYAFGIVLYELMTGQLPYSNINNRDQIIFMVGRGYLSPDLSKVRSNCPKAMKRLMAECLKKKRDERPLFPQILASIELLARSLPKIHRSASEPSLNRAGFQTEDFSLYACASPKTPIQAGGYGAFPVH

| SMILES | IC50 [µM] |
| --- | --- |
| NC(=O)c1nccc2c1[nH]c1ccc(S(=O)(=O)NCCCO)cc12 | 20.5 |
| CC(=O)NS(=O)(=O)c1ccc2[nH]c3cnccc3c2c1 | 59.1 |
| NC(=O)c1nccc2c1[nH]c1ccc(S(=O)(=O)NCCO)cc12 | 23.7 |
| COCCCNS(=O)(=O)c1ccc2[nH]c3c(C(N)=O)nccc3c2c1 | 22.7 |
| NC(=O)c1nccc2c1[nH]c1ccc(S(=O)(=O)NCC(O)CO)cc12 (stereo not drawn) | 45.1 |
| COC(CNS(=O)(=O)c1ccc2[nH]c3c(C(N)=O)nccc3c2c1)OC | 91.5 |
| NC(=O)c1nccc2c1[nH]c1ccc(S(=O)(=O)Nc3ccc(F)cc3)cc12 | 8.89 |
| CC(O)CNS(=O)(=O)c1ccc2[nH]c3c(C(N)=O)nccc3c2c1 (stereo not drawn) | 22 |
| NC(=O)c1nccc2c1[nH]c1ccc(S(=O)(=O)NC3CC3)cc12 | 9.07 |
| CCCNS(=O)(=O)c1ccc2[nH]c3c(C(N)=O)nccc3c2c1 | 28.5 |
| Cc1ccc(NS(=O)(=O)c2ccc3[nH]c4c(C(N)=O)nccc4c3c2)cc1 | 20.5 |

Molecules with a lower IC50, results first:

| IC50 [µM] | SMILES |
| --- | --- |
| 3.76 | NC(=O)c1nccc2c1[nH]c1ccc(S(=O)(=O)Nc3ccccn3)cc12 |
| 1.62 | CN(C)CCCNS(=O)(=O)c1ccc2[nH]c3c(C(N)=O)nccc3c2c1 |
| 2.49 | NS(=O)(=O)c1ccc2[nH]c3cnccc3c2c1 |
| 2.12 | NC(=O)c1nccc2c1[nH]c1ccc(S(N)(=O)=O)cc12 |
| 7.48 | NC(=O)c1nccc2c1[nH]c1ccc(S(=O)(=O)Nc3nccs3)cc12 |
| 2.74 | NC(=O)c1nccc2c1[nH]c1ccc(S(=O)(=O)Nc3ccccc3)cc12 |
| 2.81 | CCN(CC)CCCNS(=O)(=O)c1ccc2[nH]c3c(C(N)=O)nccc3c2c1 |
